Source: PubChem BioAssay
Hits are enriched below; roughly 9.2% of the tested compounds scored in any of these assays.
Lmaj promast: reduces viability of Leishmania major promastigotes. actives 9% (n = 200,000). resazurin fluorescence viability. inhibition, % at 10 µM; in the data active = inhibition above about 50%;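 note: promastigotes grown with compound for 44 hours at 28 °C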
Autophagy mod: alters autophagy in cells; MEF GFP-LC3 puncta imaging; test concentration mostly 10 µM; calls only at 10 µM (by protocol); actives 0.98% (n = 190,000); AID 463193;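 active = percentage of spot-positive cells more than 3 SD above its plate mean, without a fluorescence outlier flag or 80% toxicity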
bCat KO growth: beta-catenin-lacking colon tumor cell growth suppression | HCT116 beta-catenin knockout viability, CellTiter-Glo, 60 h; active compounds read low | viability, % at 10 µM | actives 1.5% (n = 140,000);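 active = viability at or under a set limit, the compound median less 4 SD, cut at about 6% in these data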
HCT116 PTEN-null: suppresses growth of cells with PTEN deletion; viability, % at 10 µM; HCT116 PTEN-null viability, CellTiter-Glo, 60 h; active compounds read low; actives 1.2% (n = 140,000);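 active = viability at or below a set limit, 4 SD under the median of all tested compounds, cut at about 3.7% in these data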;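 note: PTEN knockout HCT116 line with beta catenin targeted HCT116 as companion control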
Dynein cargo inh: blocks dynein driven cargo transport along microtubules; 3617.4 mouse cells, GR-EGFP nuclear translocation imaging; test concentration mostly 20 µM; stimulated with dexamethasone, 1 µM; active compounds read low; z-score, hits read low; actives 0.47% (n = 220,000); AID 1381;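 active = plate z-score of nuclear minus cytoplasmic receptor signal below a set negative limit, without overly bright fluorescence or cell loss, cut at about -3.5 in these data, passing the limit was not always enough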;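 note: z-score of nuclear minus cytoplasmic ring GR-EGFP intensity difference per well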
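Also added: dexamethasone, 1.0 µM final. Medium: tet-free, stripped-serum medium. Detection: fixed, Hoechst-stained cells imaged at 10x for EGFP. Read-out: nuclear-to-cytoplasmic GR-EGFP distribution per well. Times: induction 48 h, compound 1 h, agonist 30 min.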
Each line names hits and unclear results; the compound was inactive in the other large screens.

O=C(CCCN1C(=O)c2ccccc2C1=O)NC1=NCCS1	Autophagy mod active
COc1ccc(S(=O)(=O)Nc2cc3c(cc2C(C)=O)OCO3)cc1	none (no result: bCat KO growth, HCT116 PTEN-null)
CCCn1c(C)cc(C(=O)CSc2nc3ccccc3c(=O)n2Cc2ccco2)c1C	Lmaj promast 89
CCCn1c(N)c(NCCN2CCOCC2)c(=O)[nH]c1=O	none (no result: bCat KO growth, HCT116 PTEN-null)
Cc1nnc(NC(=O)Cn2nc(C)c3ccccc3c2=O)s1	none (no result: bCat KO growth, HCT116 PTEN-null)
COc1cccc(C2C3=C(N=c4s/c(=C\c5cccc(O)c5)c(=O)n42)c2ccccc2CC3)c1OC (centres undefined)	bCat KO growth 2.4, HCT116 PTEN-null 1.7
COc1ccc(C(c2nnnn2Cc2ccccc2)N2CCN(C(=O)c3ccco3)CC2)cc1 (centres undefined)	Lmaj promast 58
CCOC(O)[C@H]1N[C@@H](c2ccc(Cl)cc2)[C@@H]([N+](=O)[O-])[C@@H]1c1ccccc1 (some centres undefined)	none
CCN(CC)C(=O)CSc1nnc(COc2ccccc2)n1N	none (no result: bCat KO growth, HCT116 PTEN-null)
CCC(CO)NCc1ccc(-c2ccccc2)cc1 (centres undefined)	Lmaj promast 89
Cc1ccc(S(=O)(=O)Nc2ccc(O)c(Sc3ncn[nH]3)c2)cc1	none (no result: bCat KO growth, HCT116 PTEN-null)
c1ccc2c(c1)[nH]c1c(N3CCOCC3)ncnc12	none
OC(CCCN1CCC(O)(c2ccc(Cl)cc2)CC1)c1ccc(F)cc1 (centres undefined)	Lmaj promast 95.7, bCat KO growth 0.6, HCT116 PTEN-null 0.7
O=C(c1ccco1)N1CCN(C(c2ccc(Cl)cc2)c2nnnn2Cc2ccccc2)CC1 (centres undefined)	Lmaj promast 85
CCCCNC(=O)C1CCN(C/C(C)=C/c2ccccc2)CC1	Lmaj promast 91
CCOC(=O)CSc1nc2cccnc2n1C	none (no result: bCat KO growth, HCT116 PTEN-null)
Cc1nn(C(=O)N2CCOCC2)c(C)c1C	bCat KO growth 0.9, HCT116 PTEN-null 0.9
O=C(N/C(=C/C=C/c1ccccc1)C(=O)N1CCCCC1)c1ccc([N+](=O)[O-])cc1	Lmaj promast 61 (no result: bCat KO growth, HCT116 PTEN-null)
COc1ccc(-n2c(=O)c3ccccc3n(CC(=O)OCc3ccccc3)c2=O)cc1OC	none (no result: bCat KO growth, HCT116 PTEN-null)
CCS(=O)(=O)c1cc([N+](=O)[O-])c(Sc2ccccc2NC(C)=O)s1	none (no result: Lmaj promast, Autophagy mod, bCat KO growth, HCT116 PTEN-null)
S=C(NCCc1ccccc1)Nc1c(Cl)cccc1Cl	none (no result: Lmaj promast, Autophagy mod, bCat KO growth, HCT116 PTEN-null)
CC1(C)CC(=O)C=C(NCCc2ccc(S(N)(=O)=O)cc2)C1	none
COc1cc(CNC(C)c2ccccc2)c(Br)cc1OCC(N)=O (centres undefined)	none
COc1ccc(-n2cc(CNCCc3cscn3)c(-c3ccccc3Cl)n2)cc1	none (no result: bCat KO growth, HCT116 PTEN-null)
O=C1C=C(Nc2ccccc2)C(=O)c2ccccc21	Lmaj promast 99.9 (no result: bCat KO growth, HCT116 PTEN-null)
C/C(=N\NC1=NCCN1)c1ccc(N)c([N+](=O)[O-])c1	none (no result: Lmaj promast, Autophagy mod, bCat KO growth, HCT116 PTEN-null)
O=C(CN(c1cccc([N+](=O)[O-])c1)S(=O)(=O)c1ccccc1)NCc1ccccc1	Lmaj promast 96
CCOC(=O)C(=O)NN=C(c1ccccc1)c1ccccc1	none (no result: Lmaj promast, Autophagy mod, bCat KO growth, HCT116 PTEN-null)
CC1CCCN(CCCOc2ccc(Cl)cc2Br)C1 (centres undefined)	Lmaj promast 98
Cc1ccccc1Cn1c(O)c(N=NC(=S)Nc2ccccc2F)c2ccccc21	Lmaj promast 76 (no result: bCat KO growth, HCT116 PTEN-null)
Cc1ccc(-n2cc(CNCCCn3ccnc3C)c(-c3ccc(F)cc3)n2)cc1	Lmaj promast 100 (no result: bCat KO growth, HCT116 PTEN-null)
Cc1ccc(CNC(=O)CN(c2cccc([N+](=O)[O-])c2)S(=O)(=O)c2ccccc2)cc1	Lmaj promast 97
CCN(CC)S(=O)(=O)c1ccc(N2CCOCC2)c(NC(=O)C2CCCC2)c1	Lmaj promast 53.2
CCCCOC(=O)c1c(C)oc2ccc(NS(=O)(=O)c3ccc4c5c(cccc35)C(=O)N4)cc12	none
O=C(/C=C/c1ccccc1)NC(NC(=S)Nc1cc(Cl)ccc1Cl)C(Cl)(Cl)Cl (centres undefined)	Lmaj promast 99
N/C(=N/OC(=O)c1ccccc1Cl)c1ncc([N+](=O)[O-])s1	none (no result: Lmaj promast, Autophagy mod, bCat KO growth, HCT116 PTEN-null)
CC(NC(=O)Nc1ccccc1)C(c1cccs1)N1CCN(C)CC1 (centres undefined)	none
Cc1ccc2c(c1)c1c(n2CC(O)CNC(C)(C)C)CCCC1 (centres undefined)	Lmaj promast 82 (no result: Autophagy mod)
N#Cc1ccc(/C=N/NC(=O)c2cccc(S(=O)(=O)N3CCOCC3)c2)cc1	none (no result: bCat KO growth, HCT116 PTEN-null)
COC(=O)c1ccc(Cn2nnc3ccccc32)cc1	none (no result: Lmaj promast, Autophagy mod, bCat KO growth, HCT116 PTEN-null)
CN(C)CCC(=O)c1ccc(Cl)cc1	Lmaj promast 100
COCCN(C(=O)/C=C/c1ccccc1)c1nnc(-c2cccnc2)s1	none (no result: bCat KO growth, HCT116 PTEN-null)
C=CCOc1c(Br)cc(CNc2ccc(NC(=O)C(C)C)c(OC)c2)cc1OC	Lmaj promast 99
CCN1C(=O)c2cccc3c(S(=O)(=O)Nc4ccccc4OC)ccc1c23	none
CC(=O)Nc1ccc(NC(=O)COC(=O)c2c(C)nn(-c3ccccc3)c2C)cc1	Lmaj promast 67
O=C1C2C3C=CC(C3=C(c3ccccc3)c3ccccc3)C2C(=O)N1Cc1ccccc1 (centres undefined)	none
CCOc1ccc(N2C(=O)CC(Sc3nc(-c4cccs4)cc(C(F)(F)F)c3C#N)C2=O)cc1 (centres undefined)	Lmaj promast 55.4
CC1CN(CC(O)COC2CCC(C(C)(C)C)CC2)CC(C)O1 (centres undefined)	Lmaj promast 90 (no result: bCat KO growth, HCT116 PTEN-null)
Cc1cc(C)c(OCCNC(=O)c2ccccc2Sc2ccccc2C#N)c(C)c1	Lmaj promast 100
CCC(O)CC(C(=O)NNc1ccccc1)C(=O)NNc1ccccc1 (centres undefined)	Lmaj promast 71.8 (no result: bCat KO growth, HCT116 PTEN-null)
CCOC(=O)N1CCN(S(=O)(=O)c2ccc(C(=O)NNc3nc4cc(C)cc(C)c4s3)cc2)CC1	none
COC(=O)NNC(=S)Nc1ccc(Br)cc1	none (no result: bCat KO growth, HCT116 PTEN-null)
CCCn1nnc(NC(=O)c2cccc(OCC)c2)n1	Autophagy mod active
COc1ccc(-n2c3c(cc(C(=O)NNc4ccccc4)c2=O)C(=O)CC(C)(C)C3)cc1	Lmaj promast 60.0 (no result: bCat KO growth, HCT116 PTEN-null)
CCOC(=O)CSc1nc(Cc2ccccc2)nc2ccccc12	none (no result: bCat KO growth, HCT116 PTEN-null)
COc1ccc(C(=O)Nc2ccc(C)cc2C(=O)c2ccccc2)cc1	Lmaj promast 98.7
COc1ccc(CCNC(=O)COC(=O)/C=C/c2ccc(OCC#N)c(OC)c2)cc1OC	none
Cn1c(NC(=O)c2ccccc2)c(-c2ccccn2)c(=O)c2ccccc21	none
CC1(C)Oc2ccc(C(=O)NC3CCCC3)cc2N(CC(=O)N2CCOCC2)C1=O	Autophagy mod active
Cc1cccc(N/C=C/c2onc(C)c2[N+](=O)[O-])c1	Autophagy mod active
C=CCNC(=O)CSCc1ccc(Br)cc1	none (no result: bCat KO growth, HCT116 PTEN-null)
O=C(/C=C/c1ccccc1)c1ccc(NC2=NCCCS2)cc1	Lmaj promast 100
CCOc1cc(S(=O)(=O)N(CC)CC)ccc1F	none
O=C(C[n+]1cc(-c2ccc(F)cc2)n2c1CCC2)N1c2ccccc2Sc2ccccc21	Lmaj promast 91
O=C(c1cccc(C(F)(F)F)c1)c1c[nH]c(C(=O)NCC2CCCO2)c1 (centres undefined)	none (no result: bCat KO growth, HCT116 PTEN-null)
